Legend:
[1] = test system: Liver; experiment: Dose normalized AUC in ICR mouse liver at 50 mg/kg, po by LC-MS/MS analysis; type: ADME, organism-based; set-up: dose 50 mg/kg, route oral; conditions: in vivo
[2] = Selectivity index, […] for human MT4 cells
[3] = test system: Liver; experiment: AUC (0 to 6 hrs) in ICR mouse liver at 50 mg/kg, po by LC-MS/MS analysis; type: ADME, organism-based; set-up: time < 6 hr, dose 50 mg/kg, route oral; conditions: in vivo
[4] = Cytotoxicity against human CEM cells after 72 hrs by celltiter-glo assay; type: cell-based, CCRF-CEM
How it was run: (§1)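 Cells kept in log phase of growth throughout the cytotoxicity experiments.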

[5] = Metabolic stability in mouse plasma assessed as compound remaining at 1 ug/ml after 30 mins; type: ADME, cell-free; conditions: read-out: Stability
[6] = Cytotoxicity against human HEK293 cells after 72 hrs by celltiter-glo assay; type: cell-based; how it was run: as §1
[7] = Cytotoxicity against human HEL cells after 72 hrs by celltiter-glo assay; type: cell-based; how it was run: as §1
[8] = Metabolic stability in rat plasma assessed as compound remaining at 1 ug/ml after 4 hrs; type: ADME, cell-free; conditions: read-out: Stability
How it was run: (§2)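 Duplicate incubations; compound at final 1 μg/mL in plasma preincubated and kept at […]; samples taken at 30 or 240 min, quenched with ice-cold acetonitrile, centrifuged, supernatant diluted with water; parent quantified by LC-MS/MS (Polar-RP column, formic acid water/acetonitrile gradient, positive ion mode); % remaining reported.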

[9] = Selectivity index, […] for human HEL cells
[10] = test system: Plasma; experiment: Dose normalized AUC in ICR mouse plasma at 50 mg/kg, po by LC-MS/MS analysis; type: ADME, organism-based; set-up: dose 50 mg/kg, route oral; conditions: in vivo
[11] = Metabolic stability in cynomolgus monkey plasma assessed as compound remaining at 1 ug/ml after 30 mins; type: ADME, cell-free, Macaca fascicularis; conditions: read-out: Stability; how it was run: as §2
[12] = Metabolic stability in dog plasma assessed as compound remaining at 1 ug/ml after 4 hrs; type: ADME, cell-free, Canis lupus familiaris; conditions: read-out: Stability; how it was run: as §2
[13] = Selectivity index, […] for human Caco-2 cells
[14] = Cytotoxicity against human MT4 cells after 72 hrs by celltiter-glo assay; type: cell-based; how it was run: as §1
[15] = Selectivity index, […] for human HuH7 cells; set-up: species or system Huh-7
[16] = Selectivity index, […] for human CEM cells; set-up: species or system CCRF-CEM
[17] = Cytotoxicity against human Caco-2 cells after 72 hrs by celltiter-glo assay; type: cell-based; how it was run: as §1
[18] = Metabolic stability in rat plasma assessed as compound remaining at 1 ug/ml after 30 mins; type: ADME, cell-free; conditions: read-out: Stability; how it was run: as §2
[19] = species: Homo sapiens; experiment: Metabolic stability in human plasma assessed as compound remaining at 1 ug/ml after 4 hrs
[20] = Selectivity index, […] for rat IEC-6 cells
[21] = Metabolic stability in dog plasma assessed as compound remaining at 1 ug/ml after 30 mins; type: ADME, cell-free, Canis lupus familiaris; conditions: read-out: Stability; how it was run: as §2
[22] = Cytotoxicity against human HuH7 cells after 72 hrs by celltiter-glo assay; type: cell-based, Huh-7
How it was run: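 Replicon 1b Huh7 cells seeded 2 × 10⁴/well; after 24 h, 11 serial 2× dilutions from 100 μM (three repeats each) with no-compound control; 72 h at 37 °C, CO₂, log-phase growth; viability by CellTiter-Glo luminescence; CC₅₀ = concentration giving 50% signal.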

[23] = Cytotoxicity against rat IEC6 cells after 72 hrs by celltiter-glo assay; type: cell-based; how it was run: as §1
[24] = Metabolic stability in cynomolgus monkey plasma assessed as compound remaining at 1 ug/ml after 4 hrs; type: ADME, cell-free, Macaca fascicularis; conditions: read-out: Stability; how it was run: as §2
[25] = Metabolic stability in mouse plasma assessed as compound remaining at 1 ug/ml after 4 hrs; type: ADME, cell-free; conditions: read-out: Stability
[26] = species: Homo sapiens; experiment: Metabolic stability in human plasma assessed as compound remaining at 1 ug/ml after 30 mins
[27] = Cmax in ICR mouse plasma at 50 mg/kg, po by LC-MS/MS analysis; type: ADME, organism-based; set-up: dose 50 mg/kg, route oral
[28] = Cytotoxicity against human HepG2 cells after 72 hrs by celltiter-glo assay; type: cell-based; how it was run: as §1
[29] = Selectivity index, […] for human HEK293 cells
[30] = Selectivity index, […] for human HepG2 cells
[31] = test system: Hepatitis C virus; experiment: Antiviral activity against HCV1b infected in human HuH7 cells assessed as inhibition of viral replication after 48 hrs by luciferase reporter gene assay; type: functional, organism-based, Hepacivirus hominis; conditions: genotype 1b, Huh-7, 48 h
How it was run: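 Huh7 cells carrying genotype 1b bicistronic subgenomic replicon, seeded 2 × 10⁴/well without G-418; compounds added 18-24 h later, 48 h exposure; 3× or 4× serial dilutions over 0.0001-10 μM in triplicate/quadruplicate; Renilla luciferase read-out versus untreated cells; EC₅₀ by four-parameter sigmoidal nonlinear regression; at least three independent assays.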

[32] = test system: Liver; experiment: AUC (0 to 24 hrs) in ICR mouse liver at 50 mg/kg, po by LC-MS/MS analysis; type: ADME, organism-based; set-up: time < 24 hr, dose 50 mg/kg, route oral; conditions: in vivo
[33] = Metabolic stability in dog liver S9 fraction assessed as compound remaining at 10 uM after 30 mins by HPLC analysis in presence of NADP; type: ADME, subcellular, Canis lupus familiaris; conditions: read-out: Stability
[34] = Metabolic stability in dog liver S9 fraction assessed as compound remaining at 10 uM after 30 mins by HPLC analysis in absence of NADP; type: ADME, subcellular, Canis lupus familiaris; conditions: read-out: Stability
[35] = Metabolic stability in human intestine S9 fraction assessed as compound remaining at 10 uM after 30 mins by HPLC analysis in absence of NADP; type: ADME, tissue-based; conditions: read-out: Stability
[36] = Metabolic stability in human intestine S9 fraction assessed as compound remaining at 10 uM after 30 mins by HPLC analysis in presence of NADP; type: ADME, tissue-based; conditions: read-out: Stability
[37] = Metabolic stability in human liver S9 fraction assessed as compound remaining at 10 uM after 30 mins by HPLC analysis in absence of NADP; type: ADME, subcellular; conditions: read-out: Stability
[38] = Metabolic stability in dog intestine S9 fraction assessed as compound remaining at 10 uM after 30 mins by HPLC analysis in presence of NADP; type: ADME, tissue-based, Canis lupus familiaris; conditions: read-out: Stability
[39] = Metabolic stability in dog intestine S9 fraction assessed as compound remaining at 10 uM after 30 mins by HPLC analysis in absence of NADP; type: ADME, tissue-based, Canis lupus familiaris; conditions: read-out: Stability
[40] = Metabolic stability in human liver S9 fraction assessed as compound remaining at 10 uM after 30 mins by HPLC analysis in presence of NADP; type: ADME, subcellular; conditions: read-out: Stability
[41] = Metabolic stability in rat liver S9 fraction assessed as compound remaining at 10 uM after 30 mins by HPLC analysis in absence of NADP; type: ADME, subcellular; conditions: read-out: Stability
[42] = Metabolic stability in rat liver S9 fraction assessed as compound remaining at 10 uM after 30 mins by HPLC analysis in presence of NADP; type: ADME, subcellular; conditions: read-out: Stability
[43] = Metabolic stability in rat intestine S9 fraction assessed as compound remaining at 10 uM after 30 mins by HPLC analysis in absence of NADP; type: ADME, tissue-based; conditions: read-out: Stability
[44] = Metabolic stability in cynomolgus monkey liver S9 fraction assessed as compound remaining at 10 uM after 30 mins by HPLC analysis in absence of NADP; type: ADME, subcellular, Macaca fascicularis; conditions: read-out: Stability
[45] = Metabolic stability in cynomolgus monkey intestine S9 fraction assessed as compound remaining at 10 uM after 30 mins by HPLC analysis in presence of NADP; type: ADME, tissue-based, Macaca fascicularis; conditions: read-out: Stability
[46] = Metabolic stability in rat intestine S9 fraction assessed as compound remaining at 10 uM after 30 mins by HPLC analysis in presence of NADP; type: ADME, tissue-based; conditions: read-out: Stability
[47] = Metabolic stability in cynomolgus monkey intestine S9 fraction assessed as compound remaining at 10 uM after 30 mins by HPLC analysis in absence of NADP; type: ADME, tissue-based, Macaca fascicularis; conditions: read-out: Stability
[48] = Metabolic stability in cynomolgus monkey liver S9 fraction assessed as compound remaining at 10 uM after 30 mins by HPLC analysis in presence of NADP; type: ADME, subcellular, Macaca fascicularis; conditions: read-out: Stability

C[C@H](NP(=O)(OC[C@H]1O[C@@H](n2cnc3c(=O)[nH]c(N)nc32)[C@](C)(O)[C@@H]1O)Oc1cccc2ccccc12)C(=O)O[C@@H](C)c1ccccc1 (some centres not stated)
AUC [1]: 108 ng·h/g | Selectivity Index [2]: >=1000 | AUC [3]: 2596 ng·h/g | CC50 at 72 h [4]: 82 µM | remaining at 0.5 h, 1 ug/ml [5]: 3.1% | CC50 at 72 h [6]: > 100 µM | CC50 at 72 h [7]: > 100 µM | remaining at 4 h, 1 ug/ml [8]: 0% | Selectivity Index [9]: >=1000 | AUC [10]: 85 ng·h/mL | remaining at 0.5 h, 1 ug/ml [11]: 100% | remaining at 4 h, 1 ug/ml [12]: 92% | Selectivity Index [13]: >=1000 | CC50 at 72 h [14]: 87 µM | Selectivity Index [15]: >=1000 | Selectivity Index [16]: >=1000 | CC50 at 72 h [17]: > 100 µM | remaining at 0.5 h, 1 ug/ml [18]: 0.8% | remaining at 4 h, 1 ug/ml [19]: 99% | Selectivity Index [20]: >=1000 | remaining at 0.5 h, 1 ug/ml [21]: 97% | CC50 at 72 h [22]: > 100 µM | CC50 at 72 h [23]: > 100 µM | remaining at 4 h, 1 ug/ml [24]: 100% | remaining at 4 h, 1 ug/ml [25]: 0% | remaining at 0.5 h, 1 ug/ml [26]: 100% | Cmax [27]: 1380 ng/mL | CC50 at 72 h [28]: > 100 µM | Selectivity Index [29]: >=1000 | Selectivity Index [30]: >=1000 | EC50 [31]: 0.08 µM | AUC [32]: 5390 ng·h/g

C[C@@]1(O)[C@H](O)[C@@H](COP(=O)(N[C@@H](Cc2ccccc2)C(=O)OCc2ccccc2)Oc2cccc3ccccc23)O[C@H]1n1cnc2c(=O)[nH]c(N)nc21 (some centres not stated)
remaining at 0.5 h, 10 µM [33]: 4% | remaining at 0.5 h, 1 ug/ml [5]: 1% | remaining at 0.5 h, 10 µM [34]: 15% | remaining at 0.5 h, 10 µM [35]: 5% | remaining at 0.5 h, 10 µM [36]: 0% | remaining at 0.5 h, 10 µM [37]: 20% | remaining at 0.5 h, 10 µM [38]: 0% | CC50 at 72 h [22]: > 100 µM | EC50 [31]: 1.2 µM | remaining at 0.5 h, 10 µM [39]: 0% | remaining at 0.5 h, 10 µM [40]: 0%

C[C@H](NP(=O)(OC[C@H]1O[C@@H](n2cnc3c(=O)[nH]c(N)nc32)[C@](C)(O)[C@@H]1O)Oc1cccc2ccccc12)C(=O)OCc1ccccc1 (some centres not stated)
remaining at 0.5 h, 10 µM [41]: 0% | remaining at 0.5 h, 10 µM [42]: 0% | remaining at 0.5 h, 1 ug/ml [5]: 1.1% | remaining at 0.5 h, 10 µM [35]: 49% | remaining at 0.5 h, 10 µM [43]: 46% | remaining at 0.5 h, 10 µM [44]: 32% | remaining at 0.5 h, 10 µM [36]: 0% | remaining at 0.5 h, 1 ug/ml [11]: 54% | remaining at 0.5 h, 10 µM [37]: 41% | remaining at 0.5 h, 1 ug/ml [18]: 1.3% | remaining at 0.5 h, 10 µM [45]: 0% | remaining at 0.5 h, 1 ug/ml [21]: 67% | remaining at 0.5 h, 10 µM [46]: 30% | CC50 at 72 h [22]: > 100 µM | remaining at 0.5 h, 10 µM [47]: 30% | remaining at 0.5 h, 1 ug/ml [26]: 58% | remaining at 0.5 h, 10 µM [48]: 0% | EC50 [31]: 0.062 µM | remaining at 0.5 h, 10 µM [40]: 27%

From ChEMBL document CHEMBL1177718, “Phosphoramidate ProTides of 2'-C-methylguanosine as highly potent inhibitors of hepatitis C virus. Study of their in vitro and in vivo properties” (J Med Chem, 2010)
